From ChEMBL document CHEMBL4765278, “Synthesis of antiplatelet ortho-carbonyl hydroquinones with differential action on platelet aggregation stimulated by collagen or TRAP-6” (Eur J Med Chem, 2020)
pIC50: −log10 of the molar value. One block for each compound: values may come before it. Calls of active or inactive are those of the source. The calls are words filed in the database; no cut-off is given here.

Experiments:
[1] = system: Platelet; experiment: Antiplatelet activity in human Platelet assessed as inhibition of collagen-induced GP2a/3b activation at 2 to 20 uM by flow cytometric analysis; format: functional, cell-based; settings: dose 2-20 µM
[2] = system: Platelet; experiment: Effect on platelet activation in human collagen/TRAP6-inducrd human Platelet assessed as positive subpopulation cells at 2 to 20 uM by annexin V-FITC staining based flow cytometric analysis; format: functional, tissue-based; settings: dose 2-20 µM
Summary of the method: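 Washed platelets (3x10^8/mL) preincubated 5 min with 2 mM CaCl2 plus compound and stimulated with collagen + TRAP-6. Diluted in annexin V binding buffer and stained with annexin V-FITC and anti-CD61-PE for 25 min in the dark; flow cytometry.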

[3] = Selectivity index, ratio of IC50 for inhibition of TRAP6-induced platelet aggregation in human platelet to IC50 for inhibition of collagen-induced platelet aggregation in human platelet; format: functional
Summary of the method: (§1)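 Light transmission aggregometry of washed human platelets (3x10^8/mL) preincubated 5 min with 2 mM CaCl2 plus compound (0.2 to 200 μM; DMSO 0.2% vehicle). Aggregation induced by TRAP-6 (5 μM) or collagen (1 μg/mL) and followed 6 min. IC50 from dose-response curves, mean ± SEM of three experiments. S.I. = IC50 TRAP-6/IC50 collagen.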

[4] = Inhibition of collagen-induced platelet aggregation in human platelet preincubated for 5 mins followed by 2 ug/ml collagen-stimulation and measured after 6 mins by lumi-aggregometric method relative to control; format: functional; settings: time 11 min
Summary of the method: (§2)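 Washed platelets (3x10^8/mL) preincubated 5 min with 2 mM CaCl2 plus compound, then challenged at maximal agonist level, 10 μM TRAP-6 or 2 collagen as printed. Transmission followed 6 min and compared with DMSO 0.2% control; n=3.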

[5] = system: Platelet; experiment: Antiplatelet activity in human Platelet assessed as mitochondrial membrane potential loss at 2 to 20 uM by TMRM staining based flow cytometric analysis; format: functional, cell-based; settings: dose 2-20 µM
Summary of the method: (§3)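 Washed platelets loaded with TMRM (100 nM), then incubated with DMSO 0.2%, compound or FCCP (1 μM) at 37°C for 20 min; ΔΨm by flow cytometry.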

[6] = system: Platelet; experiment: Antiplatelet activity in human Platelet assessed as inhibition of collagen-induced ATP secretion at 2 to 20 uM by Cell Titer-Glo luminescent cell viability assay; format: functional, cell-based; settings: dose 2-20 µM
[7] = system: Platelet; experiment: Antiplatelet activity in human Platelet assessed as intracellular ATP level at 2 to 20 uM by Cell Titer-Glo luminescent cell viability assay; format: functional, cell-based; settings: dose 2-20 µM
Summary of the method: (§4)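 Intraplatelet ATP in resting washed human platelets measured by CellTiter-Glo luminescence following the kit instructions. Mean ± SEM of n=3 experiments.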

[8] = system: Platelet; experiment: Antiplatelet activity in human Platelet assessed as intracellular calcium level at 2 to 20 uM preincubated for 5 mins and measured for 15 sec by Fluo-3-AM staining based assay; format: functional, cell-based; settings: dose 2-20 µM
Summary of the method: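 Washed platelets (5x10^7/mL) loaded with Fluo-3-AM (0.4 μM) for 30 min at RT, then given vehicle (DMSO 0.2%) or compound for 5 min. Baseline recorded 15 s, then FCCP (1 μM) added and read 60 s more by flow cytometry. Expressed relative to control.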

[9] = system: Platelet; experiment: Antiplatelet activity in human Platelet assessed as inhibition of collagen-induced p-selectin protein expression at 2 to 20 uM by flow cytometric analysis; format: functional, cell-based; settings: dose 2-20 µM
[10] = system: Platelet; experiment: Antiplatelet activity in human Platelet assessed as intracellular NADH level at 2 to 20 uM by fluorescence assay; format: functional, cell-based; settings: dose 2-20 µM
Summary of the method: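 NAD(P)H autofluorescence in resting washed platelets, excitation 340 nm and emission 428 nm. Mean ± SEM of n=3.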

[11] = system: Platelet; experiment: Cytotoxicity against human Platelet assessed as increase in LDH leakage at 200 uM after 10 mins by LDH assay; format: cell-based
Summary of the method: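 Washed platelets (3x10^8/mL) incubated 10 min at 37°C with compound (200 μM), then centrifuged 800 x g for 8 min. Supernatant LDH kit read at 490 nm; 10% Triton X-100 served as positive control.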

[12] = Inhibition of TRAP6-induced platelet aggregation in human platelet preincubated for 5 mins followed by 10 uM TRAP6-stimulation and measured after 6 mins by lumi-aggregometric method relative to control; format: functional; settings: time 11 min; summary of the method: as §2
[13] = system: Platelet; experiment: Antiplatelet activity in human Platelet assessed as ROS production at 2 to 20 uM by DHE staining based flow cytometric analysis; format: functional, cell-based; settings: dose 2-20 µM
Summary of the method: (§5)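 Washed human platelets (5x10^7/mL) exposed to compounds with 10 μM dihydroethidium for 20 min at 37°C; ROS read by flow cytometry. Mean ± SEM of three experiments.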

[14] = system: Platelet; experiment: (§6) Inhibition of TRAP6-induced platelet aggregation in human platelet preincubated for 5 mins followed by TRAP6-stimulation and measured after 6 mins by lumi-aggregometric method; format: functional, tissue-based; settings: time 11.0 min; summary of the method: as §1
[15] = as §6; format: functional, tissue-based; summary of the method: as §1
[16] = system: Platelet; experiment: (§7) Inhibition of collagen-induced platelet aggregation in human platelet preincubated for 5 mins followed by collagen-stimulation and measured after 6 mins by lumi-aggregometric method; format: functional, tissue-based; settings: time 11.0 min; summary of the method: as §1
[17] = as §7; format: functional, tissue-based; summary of the method: as §1
[18] = system: Platelet; experiment: Antiplatelet activity in human Platelet assessed as inhibition of TRAP6-induced p-selectin protein expression at 2 to 20 uM by flow cytometric analysis; format: functional, cell-based; settings: dose 2-20 µM
[19] = system: Platelet; experiment: Antiplatelet activity in human Platelet assessed as decrease in intracellular ATP level at 20 uM by Cell Titer-Glo luminescent cell viability assay; format: functional, cell-based; summary of the method: as §4
[20] = system: Platelet; experiment: Antiplatelet activity in human Platelet assessed as mitochondrial membrane potential loss at 20 uM by TMRM staining based flow cytometric analysis; format: functional, cell-based; summary of the method: as §3
[21] = system: Platelet; experiment: Antiplatelet activity in human Platelet assessed as increase in ROS production at 20 uM by DHE staining based flow cytometric analysis; format: functional, cell-based; summary of the method: as §5
[22] = system: Platelet; experiment: Antiplatelet activity in human Platelet assessed as inhibition of TRAP6-induced ATP secretion at 2 to 20 uM by Cell Titer-Glo luminescent cell viability assay; format: functional, cell-based; settings: dose 2-20 µM
[23] = system: Platelet; experiment: Antiplatelet activity in human Platelet assessed as inhibition of TRAP6-induced GP2a/3b activation at 2 to 20 uM by flow cytometric analysis; format: functional, cell-based; settings: dose 2-20 µM
[24] = system: Platelet; experiment: Antiplatelet activity in human Platelet assessed as inhibition of TRAP6-induced CD63 expression at 2 to 20 uM by flow cytometric analysis; format: functional, cell-based; settings: dose 2-20 µM

SMILES: CCCCCCCC1=CC(C)(C)c2c(O)ccc(O)c2C1=O
Activity [11]: Toxic

SMILES: CC1C=CC(COC(=O)C2CCCCC2)c2c(O)c3c(c(O)c21)C(=O)C=CC3(C)C (stereo not given)
Activity [11]: Non-Toxic
pIC50 [15]: < 4.00
pIC50 [17]: < 4.00

SMILES: CC1C=CC(CO)c2c(O)c3c(c(O)c21)C(C)(C)C=CC3=O (stereo not given)
Ratio IC50 [3]: 1.37
Activity [11]: Non-Toxic
pIC50 [15]: 4.80
pIC50 [17]: 4.94

SMILES: O=C1C=CC2(CCCC2)c2c(O)c3c(c(O)c21)CC=CC3
Ratio IC50 [3]: 3.92
Activity [11]: Non-Toxic
pIC50 [15]: < 4.00
pIC50 [17]: 4.59

SMILES: CC1C=CC(COC(=O)C2CCCCC2)c2c(O)c3c(c(O)c21)C(C)(C)C=CC3=O (stereo not given)
Activity [11]: Non-Toxic
pIC50 [15]: < 4.00
pIC50 [17]: < 4.00

SMILES: CCCCCCC1=CC(C)(C)c2c(O)ccc(O)c2C1=O
Activity [11]: Toxic

SMILES: CCCCCC1=CC(C)(C)c2c(O)ccc(O)c2C1=O
Activity [11]: Toxic

SMILES: CCCSc1nc(N[C@@H]2C[C@H]2c2ccc(F)c(F)c2)c2nnn([C@@H]3C[C@H](OCCO)[C@@H](O)[C@H]3O)c2n1 [TICAGRELOR]
Ratio IC50 [3]: 2
pIC50 [15]: 5.40
pIC50 [17]: 5.70

Continued, in another order:

pIC50 [15]: < 4.00
pIC50 [17]: 5.75
SMILES: O=C1C=CC2(CCCC2)c2c(O)ccc(O)c21
inhibition [1]: Active
Activity [2]: inactive
Ratio IC50 [3]: 56.5
inhibition (INH) [4]: 100%
Activity [5]: inactive
inhibition [6]: Active
Activity [7]: inactive
Activity [8]: inactive
inhibition [9]: Active
Activity [10]: inactive
Activity [11]: Non-Toxic
inhibition (INH) [12]: 100%
Activity [13]: inactive
inhibition [14]: Dose-dependent effect
inhibition [16]: Dose-dependent effect

pIC50 [15]: < 4.00
pIC50 [17]: 4.92
SMILES: Cc1c(C)c(O)c2c(c1O)C(=O)C=CC2(C)C
Ratio IC50 [3]: 8.35
Activity [11]: Non-Toxic

pIC50 [15]: < 4.00
pIC50 [17]: 5.36
SMILES: CC1C=CC(CO)c2c(O)c3c(c(O)c21)C(=O)C=CC3(C)C (stereo not given)
Ratio IC50 [3]: 22.83
Activity [11]: Non-Toxic

pIC50 [15]: 4.50
pIC50 [17]: 4.45
SMILES: CCC1(CC)C=CC(=O)c2c(O)ccc(O)c21
Ratio IC50 [3]: 0.9
Activity [11]: Non-Toxic

pIC50 [15]: < 4.00
pIC50 [17]: 4.69
SMILES: CC1(C)C=CC(=O)c2c(O)c3c(c(O)c21)CC=CC3
Ratio IC50 [3]: 4.86
Activity [11]: Non-Toxic

pIC50 [15]: 4.93
pIC50 [17]: 4.77
SMILES: CCC1(CC)C=CC(=O)c2c(O)c3c(c(O)c21)CC=CC3
inhibition [18]: Active
Activity [2]: inactive
Ratio IC50 [3]: 0.69
inhibition (INH) [4]: 100%
Activity [19]: Active
Activity [20]: Active
Activity [21]: Active
Activity [8]: inactive
Activity [10]: inactive
inhibition [22]: Active
Activity [11]: Non-Toxic
inhibition [23]: Active
inhibition (INH) [12]: 100%
inhibition [14]: Dose-dependent effect
inhibition [16]: Dose-dependent effect
inhibition [24]: Active

pIC50 [15]: < 4.00
pIC50 [17]: 4.84
SMILES: CC1(C)C=CC(=O)c2c(O)ccc(O)c21
Ratio IC50 [3]: 7
Activity [11]: Non-Toxic
